Reference: PMC10610910 (Science Advances, 2023)
Numbering of substitutions follows the chain as printed. In names and notes the source's numbering stands. Entries after “also recorded” stand apart in the source; their conditions may differ. No end group written: not given here.

Experiments:
[1] = target: HSF2BP bound to BRME1-M (complex formed beforehand) (human) (UniProt O75031); assay: ITC
[2] = test system: HR intermediates (X-arc) of pICL in Xenopus egg extract; assay type: biochemical; conditions: HSF2BP 0.45 μM, peptide 1.35 μM
HSF2BP [3] = target: T1, HSF2BP (Homo sapiens, UniProt O75031); assay: ITC, BRME1 peptides versus full-length HSF2BP; assay type: binding
T1 sequence (O75031 1-334): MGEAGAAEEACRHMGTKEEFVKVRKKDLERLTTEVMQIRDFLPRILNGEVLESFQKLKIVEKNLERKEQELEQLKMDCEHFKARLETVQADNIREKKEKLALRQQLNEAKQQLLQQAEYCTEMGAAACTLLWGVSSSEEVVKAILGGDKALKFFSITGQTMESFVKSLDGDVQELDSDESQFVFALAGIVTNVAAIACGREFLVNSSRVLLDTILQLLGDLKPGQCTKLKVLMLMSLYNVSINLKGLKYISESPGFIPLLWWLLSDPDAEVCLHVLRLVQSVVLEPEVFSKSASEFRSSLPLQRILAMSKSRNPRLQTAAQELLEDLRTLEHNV
Outline: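 Full-length HSF2BP was His-tagged and bacterially expressed (IPTG, 20°C overnight), TEV-cleaved and SEC-purified. Synthetic BRME1 peptides: N, residues 578–601; M, 602–641; C, 649–668. In 25 mM tris pH 7.5, 250 mM NaCl, 5 mM β-mercaptoethanol at 293 and 303 K, 8–13 μM HSF2BP in the cell was titrated with 80–130 μM peptide. Injections of 10 μl every 210 s; first 2-μl injection discarded. Run in duplicate, fitted for stoichiometry, constants and thermodynamics.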

[4] = test system: interstrand crosslink repair (pICL) in Xenopus egg extract; assay: Cisplatin interstrand crosslink repair in Xenopus egg extract; assay type: biochemical; conditions: HSF2BP 0.45 μM, peptide 1.35 μM
HSF2BP [5] = target: T1, HSF2BP; assay: Mass photometry; assay type: physicochemical; conditions: 25-100 nM
endogenous Xenopus BRCA2 = assay: BRCA2 degradation during interstrand crosslink repair in Xenopus egg extract; assay type: biochemical; conditions: HSF2BP 0.45 μM, peptide 1.35 μM; 5 to 120 min
HSF2BP + BRCA2-HBD = target: T2, HSF2BP + BRCA2-HBD (Homo sapiens, UniProt O75031+P51587); assay: ITC, BRME1-M versus HSF2BP bound to BRCA2-HBD; assay type: binding; conditions: 293 K
T2 sequence (O75031 1-334): T1 sequence (O75031 1-334)
T2 sequence (P51587 2291-2342 C2332T partner limits assumed): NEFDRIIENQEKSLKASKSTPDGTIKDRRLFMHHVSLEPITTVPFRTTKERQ

[6] = test system: complex formed by HSF2BP and BRCA2-HBD; assay: Negative-staining EM of ring-shaped HSF2BP-BRCA2-HBD complex; assay type: binding, human; conditions: 2:1 mix of HSF2BP and BRCA2-HBD
HSF2BP helix α1 = target: T3, HSF2BP helix α1 (Homo sapiens, UniProt O75031); assay: ITC, BRME1-M versus HSF2BP helix α1 peptide; assay type: binding
T3 sequence (O75031 19-50 limits assumed): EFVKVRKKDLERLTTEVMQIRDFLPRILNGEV

HSF2BP [7] = target: T1, HSF2BP; assay: Scanning force microscopy; assay type: physicochemical
Outline: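 HSF2BP was diluted 10,000-fold to 12 nM in 25 mM tris-HCl pH 7.5, 250 mM NaCl, 5 mM β-mercaptoethanol. It was deposited for 30 s on freshly cleaved mica, rinsed with water, dried under filtered air, and imaged in air by SFM. Particle volume distributions were obtained by kernel density analysis.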

crystal structure = target: the molecule itself; assay: crystal structure
HeLa cells = assay type: cell-based, human; conditions: HeLa stably producing the protein; MMC, cisplatin, talazoparib
Outline: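 HeLa cells in DMEM with 10% fetal calf serum were stably co-transfected (PiggyBac) with GFP-HSF2BP and/or Flag-BRME1 variants, then selected with puromycin (1.5 μg/ml) and G418 (800 μg/ml) for 8 days; mixed populations were used. Seeded 100–1000 cells/well in technical duplicates, drugs added next day: MMC 2 h, cisplatin or talazoparib overnight. Coomassie-stained colonies counted on day 10.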

HSF2BP + BRME1-M = target: T4, HSF2BP + BRME1-M (Homo sapiens, UniProt O75031+Q0VDD7); assay: ITC, BRCA2 fragments versus HSF2BP bound to BRME1-M; assay type: binding; conditions: 293 K
T4 sequence (O75031 1-334): T1 sequence (O75031 1-334)
T4 sequence (Q0VDD7 602-641 partner limits assumed): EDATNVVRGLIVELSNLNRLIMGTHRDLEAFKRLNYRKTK

SEC-MALS = target: the molecule itself; assay: SEC-MALS
[8] = SFM on mica, in air, HSF2BP at 12 nM

BRCA2 fragment 2213–2342 (from UniProt P51587 2213-2342) (domain or fragment)
dH [1]: -10.9 kcal/mol

BRME1-C: synthetic peptide, human BRME1 residues 649 to 668 (PYPSKGPGNIPRGDPPWREL)
effect on HR repair intermediates, in words [2]: no such effect | binding to HSF2BP, in words (HSF2BP [3]; 30°C): does not bind HSF2BP | effect on interstrand crosslink repair, in words [4]: no such effect

EDATNVVRGLVIELSNLNRLIMGTHRDLEAFKRLNYRKTK [BRME1-M]
effect on HR repair intermediates, in words [2]: specifically suppressed the reduction in the formation of HR repair intermediates | ΔG (HSF2BP [3]; 293 K): -10.6 kcal/mol | ΔH (HSF2BP [3]; 293 K): -5.7 kcal/mol | ─TΔS (HSF2BP [3]; 293 K): -4.90 kcal/mol | ΔG (HSF2BP [3]; 303 K): -10.7 kcal/mol | ΔH (HSF2BP [3]; 303 K): -8.2 kcal/mol | ─TΔS (HSF2BP [3]; 303 K): -2.50 kcal/mol | effect on / state of HSF2BP oligomers, in words (HSF2BP [5]): the HSF2BP tetramer is dissociated into dimers; also recorded: disassembles the 24-nucleotide oligomer complexes, yielding to a mix between octamers, tetramers, and dimers; also recorded: caused disassembly of the ring-shaped complex and enrichment in double-octamers, octamers, and tetramers | effect on HSF2BP-induced BRCA2 degradation, in words (endogenous Xenopus BRCA2): completely abolished | ΔG (HSF2BP + BRCA2-HBD; first of two lines): -10 kcal/mol | ΔH (HSF2BP + BRCA2-HBD; first of two lines): -4.4 kcal/mol | ─TΔS (HSF2BP + BRCA2-HBD; first of two lines): -5.60 kcal/mol | ΔH (HSF2BP + BRCA2-HBD; second of two lines): -5.8 kcal/mol | ─TΔS (HSF2BP + BRCA2-HBD; second of two lines): -4.40 kcal/mol | effect on ring-shaped complexes, in words [6]: near-complete disappearance of the large ring-shape complexes | effect on interstrand crosslink repair, in words [4]: reverted the inhibitory effect of HSF2BP on the interstrand crosslink repair reaction | ΔH (HSF2BP helix α1; 293 K): -1.2 kcal/mol | ─TΔS (HSF2BP helix α1; 293 K): -9.00 kcal/mol | ΔH (HSF2BP helix α1; 303 K): -7.6 kcal/mol | ─TΔS (HSF2BP helix α1; 303 K): -2.90 kcal/mol | effect on HSF2BP-BRCA2-HBD oligomers, in words (HSF2BP [7]; SFM, HSF2BP:BRME1-M = 1:1): complete disappearance of the 24-nucleotide oligomer population

B1: armadillo domain: HSF2BP armadillo domain alone (E122-V334) (protein)
chain: EMGAAACTLLWGVSSSEEVVKAILGGDKALKFFSITGQTMESFVKSLDGDVQELDSDESQFVFALAGIVTNVAAIACGREFLVNSSRVLLDTILQLLGDLKPGQCTKLKVLMLMSLYNVSINLKGLKYISESPGFIPLLWWLLSDPDAEVCLHVLRLVQSVVLEPEVFSKSASEFRSSLPLQRILAMSKSRNPRLQTAAQELLEDLRTLEHNV
particle volume, larger peak (HSF2BP [7]; [8]): ~90 nm^3 | particle volume, smaller peak (HSF2BP [7]; [8]): ~35 nm^3

EFVKVRKKDLERLTTEVMQIRDFLPRILNGEV (peptide, UniProt O75031 19-50, looked up) [HSF2BP helix α1 peptide (residues 19 to 50)]
stoichiometry N (crystal structure): 4

B2: BRME1: Flag-BRME1 stably produced in HeLa cells (protein, UniProt Q0VDD7 1-668, looked up)
Break repair meiotic …: MTKRKKLRTSGEGLCPPKPLKNPRLGDFYGDPQSSMLGCLHHPEEPEGKLGPVPSTQQHGEEPGKAVSSSPDEETGSPCRLLRQPEKEPAPLPPSQNSFGRFVPQFAKSRKTVTRKEEMKDEDRGSGAFSLETIAESSAQSPGCQLLVETLGVPLQEATELGDPTQADSARPEQSSQSPVQAVPGSGDSQPDDPPDRGTGLSASQRASQDHLSEQGADDSKPETDRVPGDGGQKEHLPSIDSEGEKPDRGAPQEGGAQRTAGAGLPGGPQEEGDGVPCTPASAPTSGPAPGLGPASWCLEPGSVAQGSPDPQQTPSRMGREGEGTHSSLGCSSLGMVVIADLSTDPTELEERALEVAGPDGQASAISPASPRRKAADGGHRRALPGCTSLTGETTGESGEAGQDGKPPGDVLVGPTASLALAPGSGESMMGAGDSGHASPDTGPCVNQKQEPGPAQEEAELGGQNLERDLEGFRVSPQASVVLEHREIADDPLQEPGAQQGIPDTTSELAGQRDHLPHSADQGTWADSLAVELDFLLDSQIQDALDASDFEAPPEQLFPSGNKPGPCWPGPSSHANGDPVAVAKAQPRTFVGIQASEASRMEDATNVVRGLIVELSNLNRLIMGTHRDLEAFKRLNYRKTKLGGKAPLPYPSKGPGNIPRGDPPWREL
modifications: Flag tag
effect on cell resistance to DNA damage, in words (HeLa cells): cancels the disruptive effect of HSF2BP on cancer cell resistance to DNA damage; also recorded: no effect on the cell sensitivity to DNA damage; also recorded: completely abolished the sensitization induced by HSF2BP

B3: BRCA2_2213–2342: BRCA2 fragment 2213–2342 (protein, UniProt P51587 2213-2342, looked up, fragment)
chain: STYSKDSENYFETEAVEIAKAFMEDDELTDSKLPSHATHSLFTCPENEEMVLSNSRIGKRRGEPLILVGEPSIKRNLLNEFDRIIENQEKSLKASKSTPDGTIKDRRLFMHHVSLEPITCVPFRTTKERQ
ΔH (HSF2BP + BRME1-M): -10.9 kcal/mol | ─TΔS (HSF2BP + BRME1-M): -1.70 kcal/mol | Kd (HSF2BP + BRME1-M; pH 7.5, 10 μM complex in cell, 55 to 60 μM BRCA2 fragment in syringe): 7.8 nM

B4: HSF2BP H80A-R84A (natural protein, human, UniProt O75031 1-334, looked up)
chain: T1 sequence (O75031 1-334) with H80A, R84A
stoichiometry N (SEC-MALS): 8 | effect on cell resistance to DNA damage, in words (HeLa cells): compromised cell survival as HSF2BP wild type

B5: C78A-C120S-C128A (protein, UniProt O75031 1-334, looked up, variant C78A C120S C128A)
Heat shock factor 2-binding …: T1 sequence (O75031 1-334) with C78A, C120S, C128A
effect on cell resistance to DNA damage, in words (HeLa cells): sensitized HeLa cells less than the wild-type protein
